Results from different studies.
Lines come from different studies, so protocols differ.
ADAM17: Disintegrin and metalloproteinase domain-containing protein 17 (ADAM17, Homo sapiens, UniProt P78536)
DYRK2: Dual specificity tyrosine-phosphorylation-regulated kinase 2 (DYRK2, Homo sapiens, UniProt Q92630)

CCOC(=O)c1ccc(OC(=O)CCCCCNC(=N)N)cc1 has an inhibition of 7% (ADAM17; enzyme activity, inhibitor; 10 µM).
For CC(C)C[C@H](NC(=O)[C@H](Cc1ccccc1)NC(=O)c1cnccn1)B(O)O, the inhibition was 61.8% (Cathepsin G (CTSG, Homo sapiens, UniProt P08311); enzyme activity, inhibitor; 33 µM).
For Cn1cc(-c2cccc(N3CCc4c(sc5c4CC(C)(C)C5)C3=O)c2CO)cc(Nc2ccncn2)c1=O, the inhibition was 14% (Phosphatidylinositol 4,5-bisphosphate 3-kinase catalytic subunit alpha isoform (PIK3CA, Homo sapiens, UniProt P42336); enzyme activity, inhibitor; 1 µM).
C[C@H](C(=O)N[C@H]1COc2ccccc2[C@@H]1S(C)(=O)=O)c1ccc(F)cc1 has an inhibition of 4% (Gamma-aminobutyric acid type B receptor subunit 1 (GABBR1, Homo sapiens, UniProt Q9UBS5); cell-free assay; 10 µM).
For CC(C)C[C@H](CC(=O)NO)C(=O)N[C@H](C(=O)N[C@@H](C)C(=O)NCCN)C(C)(C)C, the inhibition was 73% (ADAM17; enzyme activity, inhibitor; 10 µM).
With COCc1c(-c2cc3cc(C)cc(OC)c3s2)c2c(N)ncnn2c1CN1CCNC(=O)C1 the inhibition was 18% (Motilin receptor (MLNR, Homo sapiens, UniProt O43193); ligand displacement, radioligand; 10 µM).
The inhibition of CN(C)C(=O)COC(=O)Cc1ccc(OC(=O)c2ccc(NC(=N)N)cc2)cc1 is reported as 6% (ADAM17; enzyme activity, inhibitor; 10 µM).
c1ccc(C(NCCNC(c2ccccc2)c2ccccc2)c2ccccc2)cc1 gave an inhibition of 0% (Vasopressin V1b receptor (AVPR1B, Homo sapiens, UniProt P47901); cell-free assay; 10 µM).
With C#Cc1n[nH]c2c(-c3cn([C@@H](C)c4ccccc4)c(=O)[nH]c3=O)cc(F)cc12 the inhibition was 7.9% (DYRK2; enzyme activity, inhibitor; 0.1 µM).
COc1cc2c(cc1OC)-c1c(oc3cc4c(cc3c1=O)CCO4)CO2 has an inhibition of 14.3% (Glycogen synthase kinase-3 beta (GSK3B, Homo sapiens, UniProt P49841); enzyme activity, inhibitor, ADP detection; 100 µM).
For COc1cc(Nc2ncc(F)c(Nc3ccc4c(n3)NC(=O)C(C)(C)O4)n2)cc(OC)c1OC, the inhibition was 0% (Serine/threonine-protein kinase 32B (STK32B, Homo sapiens, UniProt Q9NY57); binding, competition with immobilised ligand; 10 µM).
For C#Cc1n[nH]c2c(-c3cn([C@@H](C)c4ccccn4)c(=O)[nH]c3=O)cc(F)cc12, the inhibition was -0.2% (DYRK2; enzyme activity, inhibitor; 0.1 µM).
CN(CCN1CCC(OC(=O)Nc2ccccc2-c2ccccc2)CC1)C(=O)c1ccc(CN2CCC(C(N)=O)CC2)cc1 gave an inhibition of -12% (4-aminobutyrate aminotransferase, mitochondrial (Rattus norvegicus, UniProt P50554); enzyme activity, inhibitor; 1 µM).
